Avidin fluor – avidin bead compound fluorescence profile | fluorescence (KMESF) at 10 µM | 220,000 tested, 0.38% active | Avidin beads, compound fluorescence 488/530 nm, flow cytometry; hits give high values; in the data active = fluorescence above about 47
GSH fluor – compound fluoresces at 488/530 nm on GSH beads. GSH beads flow cytometry, compound fluorescence 488/530 nm; hits give high values. fluorescence (KMESF) at 10 µM. 190,000 tested, 0.25% active. AID 1776; in the data active = fluorescence above about 89;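 note: glutathione beads carrying GST-tagged Bcl family fusion proteins plus one bare bead set; values are compound well signal with DMSO vehicle wells as background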
Pemphigus Ab inh – inhibitors of pemphigus antibody binding to human desmoglein-3; 310,000 tested, 0.48% active; AID 588358; P32926; DSG3-coupled beads, scFv-anti-DSG3-GFP binding, flow cytometry; hits give low values; binding (percent of control), % at 10 µM;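 active = binding more than 3 SD below its plate's average and above zero; inconclusive = below that plate limit but binding exactly zero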;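 note: hits lower antibody fragment binding to DSG3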
Arr AP2 block – blocks beta-arrestin peptide binding to AP2 adaptin. AID 504490. 340,000 tested, 0.31% active. FITC-arrestin peptide / GST-AP2 beads, flow cytometry; AP2 beta2 appendage carries R879A mutation. inhibition, % at 10 µM;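 active = inhibition above a set limit, near 3 SD of compounds lacking own fluorescence, cut at about 54% in these data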;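 note: plate controls were DMSO wells for no effect and 5 µM unlabelled arrestin peptide for full effect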
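System: GST-tagged AP2 beta2-adaptin appendage (R879A) on 4 µm glutathione beads / Reagent: FITC-arrestin peptide, 50 nM / Detection: HyperCyt-sampled flow cytometry, FL1 channel, ex 488/em 535 nm / Timing: 12 min plus 1 h, RT / Buffer or medium: PBS plus Tween 20 (0.05%) and BSA (0.1%)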
Arr AP2 CP1 – blocks beta-arrestin peptide binding to human AP2 | shares compounds with Arr AP2 block | GST-AP2 beads, FITC arrestin peptide binding, flow cytometry; GST-fused beta2-adaptin appendage, R879A mutant | inhibition, % at 10 µM | 1,300 tested, 2% active | AID 504908;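 active = inhibition above a set limit, roughly 3 SD of non-fluorescent compound noise, cut at about 38% in these data; inactive = inhibition at or below that limit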;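 note: loss of bead fluorescence from 50 nM FITC arrestin peptide bound to appendage; 0% = negative control wells and 100% = excess unlabelled arrestin peptide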
GST GSH counter – GST-GSH bead binding interference, counter-screen. shares compounds with Arr AP2 block. GST-fluorescein binding to GSH beads, fluorescence. inhibition, % at 10 µM. 1,300 tested, 2% active. AID 588338;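 active = inhibition above 50%, about 3 SD of the inhibition seen with non-fluorescent compounds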;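 note: fluorescein maleimide labelled GST captured on 4 micron glutathione beads; higher means more loss of bead fluorescence from quenching or blocked binding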
An asterisk follows results filed as active; ? = inconclusive; nt = not tested or not shown. Shown are actives, neighbours in structure and some others; about 1.1% of the full set was active somewhere.

SMILES	Avidin fluor	GSH fluor	Pemphigus Ab inh	Arr AP2 block	Arr AP2 CP1	GST GSH counter
O=C(COc1ccc(S(=O)(=O)N2CCCC2)cc1)NCc1cccnc1	nt	nt	87	-6	nt	nt
Cc1cc2nc(-c3ccc(NC(=O)C(C)C)cc3)oc2cc1C	33	47	111	60*	-10	0
Cc1ccc(CN(C(=O)c2ccccc2[N+](=O)[O-])C2CCS(=O)(=O)C2)o1 (stereo not given)	nt	nt	99	34	nt	nt
Cn1ccc(C(=O)OCC(=O)Nc2cccc3ccccc23)n1	14	14	nt	59*	-6	-4
O=C(CC12CC3CC(CC(C3)C1)C2)NC(Cc1ccccc1)C(=O)O (stereo not given)	11	16	99	55*	-1	9
CC1(N=Cc2cc(Cl)ccc2O)COP(=O)(NC2CCCC2)OC1 (stereo not given)	nt	nt	99	-5	nt	nt
O=C(Cn1cnc(S(=O)(=O)N2CCCC2)c1)Nc1ccc(OC(F)(F)F)cc1	nt	nt	100	66*	2	-5
CS(=O)(=O)CCC(C(=O)Nc1ccc2c(c1)OCO2)N1Cc2ccccc2C1=O (stereo not given)	nt	nt	100	-3	nt	nt
COCCNC(=O)Cn1nc(-c2ccc(Cl)cc2)c2ccccc2c1=O	nt	nt	104	64*	-4	3
Cc1nc2c(C)cccn2c(=O)c1NC(=O)c1cccs1	nt	nt	103	66*	6	5
CC(OC(=O)CN1C(=O)c2ccccc2C1=O)C(=O)N(C)c1ccccc1 (stereo not given)	nt	nt	88	6	nt	nt
OCCN(CCO)c1cc2c3ccccc3ccc2c2ccccc12	nt	nt	95	-1	nt	nt
CCCCc1cc(=O)oc2cc(C)cc(OC(C)C(=O)NCc3ccncc3)c12 (stereo not given)	nt	nt	98	67*	-6	-5
Cc1cc(S(=O)(=O)N2CCCC2)ccc1OCC(=O)Nc1ccccc1	nt	nt	93	64*	-8	-13
CCOc1ccccc1NC(=O)CSc1nnnn1C1CCCC1	nt	nt	92	-4	nt	nt
CN(Cc1ccccc1)C(=O)COC(=O)c1cc(S(=O)(=O)N(C)C)ccc1N1CCCC1	nt	nt	119	32	nt	nt
Cc1cccc(NS(=O)(=O)c2ccc(C(=O)NCC(c3ccccc3)N(C)C)cc2)c1C (stereo not given)	nt	nt	102	12	nt	nt
COc1ccc(-c2cn3c(C)c(C(=O)NC(C)C)sc3n2)cc1	14	16	47*	-2	nt	nt
CN1CCN(S(=O)(=O)c2cc([N+](=O)[O-])ccc2N/N=C/c2ccc(Cl)cc2)CC1	11	13	100	98*	2	-3
CN(Cc1nccs1)C(=O)C1CCC(=O)N(CCCc2ccccc2)C1 (stereo not given)	nt	nt	101	57*	-3	-2
COCc1ccc(CN2CCC(C(=O)Nc3cccc(-c4cccc(Cl)c4)c3)CC2)o1	nt	nt	108	57*	9	0
COc1ccc(CC2(CO)CCN(Cc3ccc(NC(C)=O)cc3)CC2)cc1	6	17	79	56*	6	0
O=C(NCc1ccccc1Cl)c1cnccc1C(F)(F)F	6	nt	115	55*	-4	-9
O=C(CCN1CCCCO1)N1CCCC(N2CCN(c3ccc(F)cc3)CC2)C1 (stereo not given)	nt	nt	99	0	nt	nt
Cc1ccc(NC(=O)c2cc(-n3cnnc3)ccc2Cl)cc1	21	22	104	31	nt	nt
SMILES	Avidin fluor	GSH fluor	Pemphigus Ab inh	Arr AP2 block	Arr AP2 CP1	GST GSH counter
CCn1c(=O)n(CC(=O)Nc2cc(OC)ccc2OC)c(=O)c2ccccc21	35	27	94	26	-5	15
CCOc1ccc(NC(=O)CC2C(=O)N(c3ccc(OC)cc3)C(=O)N2CCc2ccc(OC)c(OC)c2)cc1 (stereo not given)	11	12	100	56*	0	-1
COc1ccc(OC)c(-c2nc(CN3CCN(C(=O)c4ccco4)CC3)c(C)o2)c1	nt	nt	112	-9	nt	nt
COc1ccc2ccccc2c1/C=N\n1c(C)cc(C)c(C(N)=O)c1=O	11	27	106	-2	nt	nt
O=C1CC(=C2c3ccccc3-c3ccccc32)C(=O)N1CCN1CCN(c2ccccc2)CC1	nt	nt	96	-4	nt	nt
Cn1c(SCC(=O)Nc2ccccc2F)nnc1-c1cccs1	nt	nt	123	2	nt	nt
CCOC(=O)c1c(NC(=O)C2C3C=CC(C3)C2C(=O)O)sc2c1CCC(C)C2 (stereo not given)	9	11	98	35	nt	nt
CC(Cc1ccccn1)NC(=O)c1ccc(OC2CCN(Cc3ccccn3)CC2)cc1 (stereo not given)	nt	nt	111	62*	11	1
O=C(c1ccccc1)N1CCN(c2ncccn2)CC1	nt	nt	115	1	nt	nt
Cc1noc(C)c1S(=O)(=O)Nc1ccc2c(c1)C(=O)N([C@H](C)CO)C[C@H](C)[C@@H](CN(C)Cc1ccc(C(=O)O)cc1)O2	nt	nt	94	60*	7	10
O=C(COC(=O)C1CCC1)Nc1cc(S(=O)(=O)N2CCCCC2)ccc1Cl	nt	nt	90	29	nt	nt
COc1ccc(C(=O)Nc2cc3c(cc2N2CCOCC2)n(C)c(=O)n3C)cc1OC	nt	nt	104	2	-20	-13
Cc1cccc(N2CC(C)Cn3c2nc2c3c(=O)[nH]c(=O)n2C)c1 (stereo not given)	nt	nt	101	11	nt	nt
COc1ccc(OC)c(NC(=O)CC2C(=O)NCCN2C(=O)Nc2cccc(Cl)c2)c1 (stereo not given)	7	38	104	-1	nt	nt
Cc1[nH]c2ccccc2c1-c1csc(NC(=O)CN2CCOCC2)n1	11	10	107	57*	-2	5
CN(CCOc1ccc(Cl)cc1)C(=O)c1cc(S(=O)(=O)N2CCOCC2)ccc1N1CCCC1	nt	nt	100	-1	20	-8
O=C(O)C1C2C=CC(C2)C1C(=O)NC1CCS(=O)(=O)C1 (stereo not given)	16	24	105	-7	nt	nt
COC(=O)[C@]1(C)N[C@H](CN(C)S(=O)(=O)c2ccc(F)cc2)[C@@H]2C(=O)N(C)C(=O)[C@@H]21	nt	nt	99	-6	nt	nt
O=C(NCCc1ccc(Cl)cc1Cl)c1cncc(Br)c1	nt	nt	97	-5	nt	nt
O=C(Nn1cnnc1)c1ccc(Cl)cc1	nt	nt	93	3	nt	nt
Cc1ccc2[nH]cc(S(=O)(=O)c3ccc(C)c(C)c3)c(=O)c2c1	nt	nt	92	12	nt	nt
O=C(O)CCS(=O)(=O)c1ccccc1Cl	24	60	103	5	nt	nt
CCN(C(=O)COC(=O)Cc1c[nH]c2ccccc12)c1c(N)n(Cc2ccccc2)c(=O)[nH]c1=O	nt	nt	107	71*	-5	-6
CCOc1ccc(S(=O)(=O)N2CCN(CC)CC2)cc1NC(=O)c1ccccc1F	nt	nt	110	1	6	2
Cc1ccc(CN2C(=O)CCC2C(=O)NCCCN2CCCC(C)C2)cc1 (stereo not given)	10	13	97	2	-11	-9
SMILES	Avidin fluor	GSH fluor	Pemphigus Ab inh	Arr AP2 block	Arr AP2 CP1	GST GSH counter
CC(C)N(C(=O)[C@H]1C[C@H](CC(=O)NCc2ccco2)C(=O)N2CCc3c([nH]c4cc(-c5ccco5)ccc34)[C@]12C)C(C)C	nt	nt	100	60*	-9	-1
CC(=O)c1nn(-c2ccccc2)cc1C(=O)c1ccc(Br)cc1	13	22	88	104*	-6	-9
CC(C)C(=O)N1CCN(c2ccccc2NC(=O)c2cccc(Cl)c2)CC1	34	18	104	-2	nt	nt
Cc1cc(=O)oc2cc(OCC(=O)Nc3ccc4[nH]c(=O)[nH]c4c3)ccc12	nt	nt	127	14	nt	nt
CCN(CC)c1ccc(C(=O)OCC(=O)Nc2cc3oc4ccccc4c3cc2OC)cc1	12	12	93	37	-13	-5
CSCCC(NC(=O)c1ccccc1Cl)C(=O)N1CCCC(C)C1 (stereo not given)	nt	nt	63	9	nt	nt
